Source: ChEMBL document CHEMBL3526132, “In vitro metabolism of BIIB021, an inhibitor of heat shock protein 90, in liver microsomes and hepatocytes of rats, dogs, and humans and recombinant human cytochrome P450 isoforms” (Drug Metab Dispos, 2012)
Each block holds one compound with its values, some of them ahead of it.

Tests used:
[1] = tested on: Liver microsome; test: Drug metabolism in human liver microsomes assessed as CF2246 metabolite formation at 10 uM after […] by LC-RAM-MS analysis in presence of anti-CYP3A4 monoclonal antibody; assay type: ADME
Outline: (§1)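 All components except substrate and NADPH were preincubated 15 min on ice, then 5 min at 37°C. Substrate and NADPH were added and incubated 60 min at 37°C. Incubations without antibody served as positive controls.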

[2] = tested on: Liver microsome; test: Drug metabolism in human liver microsomes assessed as CF2246 metabolite formation at 10 uM after […] by LC-RAM-MS analysis in presence of anti-CYP2A6 monoclonal antibody; assay type: ADME; outline: as §1
[3] = tested on: Liver microsome; test: Drug metabolism in human liver microsomes assessed as CF2246 metabolite formation at 10 uM after […] by LC-RAM-MS analysis in presence of anti-CYP2E1 monoclonal antibody; assay type: ADME; outline: as §1
[4] = target: CYP3A4 (Homo sapiens, UniProt P08684); test: Drug metabolism assessed as unchanged drug level in baculovirus-infected Sf9 cell microsomes expressing human recombinant CYP3A4 at 10 uM after 30 mins by LC-RAM-MS analysis; assay type: ADME; details: read-out: Drug metabolism
Outline: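 Microsomes from baculovirus-infected Sf9 cells expressing recombinant human CYP3A4 with CYP450 reductase (50 pmol/mL) incubated in duplicate with 10 µM [14C]BIIB021 (0.5 µCi/mL) in 100 mM potassium phosphate pH 7.4. Reaction started with 1 mM NADPH (final), run 30 min at 37°C with gentle shaking, stopped with ice-cold acetonitrile containing 0.1% formic acid, centrifuged, and supernatant analysed by LC-MS.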

[5] = tested on: Liver microsome; test: Drug metabolism in human liver microsomes assessed as CF3785 metabolite formation at 10 uM […] by LC-RAM-MS analysis in presence of anti-CYP1A2 monoclonal antibody; assay type: ADME; outline: as §1
[6] = tested on: Liver microsome; test: Drug metabolism in human liver microsomes assessed as CF3785 metabolite formation at 10 uM […] by LC-RAM-MS analysis in presence of anti-CYP2A6 monoclonal antibody; assay type: ADME; outline: as §1
[7] = tested on: Liver microsome; test: Drug metabolism in human liver microsomes assessed as CF3785 metabolite formation at 10 uM […] by LC-RAM-MS analysis in presence of anti-CYP2B6 monoclonal antibody; assay type: ADME; outline: as §1
[8] = tested on: Liver microsome; test: Drug metabolism in human liver microsomes assessed as CF2246 metabolite formation at 10 uM […] by LC-RAM-MS analysis in presence of anti-CYP2C19 monoclonal antibody; assay type: ADME; outline: as §1
[9] = tested on: Liver microsome; test: Drug metabolism in human liver microsomes assessed as CF2246 metabolite formation at 10 uM […] by LC-RAM-MS analysis in presence of anti-CYP1A2 monoclonal antibody; assay type: ADME; outline: as §1
[10] = Drug metabolism in human liver cytosol assessed as CF2483 metabolite formation at 10 uM after 30 mins by LC-RAM-MS analysis in presence of aldehyde oxidase inhibitor raloxifene; assay type: ADME; details: 0.5 h
Outline: (§2)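 Human liver cytosol (1 mg/mL protein) incubated with 10 µM [14C]BIIB021 (0.5 µCi/mL) in 100 mM phosphate buffer, pH 7.4, for 30 min. Reaction quenched with ice-cold acetonitrile, then centrifuged 10 min at 4°C, and supernatant analysed by LC-MS. Where used, inhibitors (isovanillin 100 µM, menadione 100 µM, allopurinol 100 µM, raloxifene 50 µM) were preincubated in cytosol 10 min at 37°C before substrate addition.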

[11] = Drug metabolism in human liver cytosol assessed as CF2483 metabolite formation at 10 uM after 30 mins by LC-RAM-MS analysis in presence of aldehyde oxidase inhibitor isovanillin; assay type: ADME; details: 0.5 h; outline: as §2
[12] = tested on: Liver microsome; test: Drug metabolism in human liver microsomes assessed as CF3785 metabolite formation at 10 uM […] by LC-RAM-MS analysis in presence of anti-CYP2D6 monoclonal antibody; assay type: ADME; outline: as §1
[13] = Drug metabolism in human liver cytosol assessed as CF2483 metabolite formation at 10 uM after 30 mins by LC-RAM-MS analysis; assay type: ADME, tissue-based; details: 0.5 h; outline: as §2
[14] = tested on: Liver microsome; test: Drug metabolism in human liver microsomes assessed as CF2246 metabolite formation at 10 uM […] by LC-RAM-MS analysis in presence of anti-CYP2B6 monoclonal antibody; assay type: ADME; outline: as §1
[15] = Drug metabolism in human liver cytosol assessed as CF2483 metabolite formation at 10 uM after 30 mins by LC-RAM-MS analysis in presence of xanthine oxidase inhibitor allopurinol; assay type: ADME; details: 0.5 h; outline: as §2
[16] = Drug metabolism in human liver cytosol assessed as CF2483 metabolite formation at 10 uM after 30 mins by LC-RAM-MS analysis in presence of aldehyde oxidase inhibitor menadione; assay type: ADME; details: 0.5 h; outline: as §2
[17] = tested on: Liver microsome; test: Drug metabolism in human liver microsomes assessed as CF2246 metabolite formation at 10 uM after […] by LC-RAM-MS analysis in presence of anti-CYP2D6 monoclonal antibody; assay type: ADME; outline: as §1
[18] = tested on: Liver microsome; test: Drug metabolism in human liver microsomes assessed as CF3785 metabolite formation at 10 uM […] by LC-RAM-MS analysis in presence of anti-CYP2E1 monoclonal antibody; assay type: ADME; outline: as §1
[19] = tested on: Liver microsome; test: Drug level in human liver microsomes treated with [14C]BIIB021 at 10 uM […] by LC-RAM-MS analysis in presence of anti-CYP2E1 monoclonal antibody; assay type: ADME; details: 1.5 h
[20] = tested on: Liver microsome; test: Drug level in human liver microsomes treated with [14C]BIIB021 at 10 uM after 90 mins by LC-RAM-MS analysis in presence of anti-CYP2B6 monoclonal antibody; assay type: ADME; details: 1.5 h
[21] = tested on: Liver microsome; test: Drug level in human liver microsomes treated with [14C]BIIB021 at 10 uM […] by LC-RAM-MS analysis in presence of anti-CYP1A2 monoclonal antibody; assay type: ADME; details: 1.5 h
[22] = tested on: Liver microsome; test: Drug level in human liver microsomes treated with [14C]BIIB021 at 10 uM after 90 mins by LC-RAM-MS analysis in presence of anti-CYP2D6 monoclonal antibody; assay type: ADME; details: 1.5 h
[23] = tested on: Liver microsome; test: Drug level in human liver microsomes treated with [14C]BIIB021 at 10 uM after 90 mins by LC-RAM-MS analysis in presence of anti-CYP2A6 monoclonal antibody; assay type: ADME; details: 1.5 h
[24] = Drug level in human liver cytosol treated with [14C]BIIB021 at 10 uM after 30 mins by LC-RAM-MS analysis in presence of xanthine oxidase inhibitor allopurinol; assay type: ADME, tissue-based; details: 0.5 h; outline: as §2
[25] = Drug level in human liver cytosol treated with [14C]BIIB021 at 10 uM after 30 mins by LC-RAM-MS analysis; assay type: ADME, tissue-based; details: 0.5 h; outline: as §2
[26] = tested on: Liver microsome; test: Drug level in human liver microsomes treated with [14C]BIIB021 at 10 uM after 90 mins by LC-RAM-MS analysis in presence of anti-CYP3A4 monoclonal antibody; assay type: ADME; details: 1.5 h
[27] = tested on: Liver microsome; test: Drug level in human liver microsomes treated with [14C]BIIB021 at 10 uM […] by LC-RAM-MS analysis in presence of anti-CYP2C19 monoclonal antibody; assay type: ADME; details: 1.5 h

Chain of CYP3A4 (P08684 whole entry): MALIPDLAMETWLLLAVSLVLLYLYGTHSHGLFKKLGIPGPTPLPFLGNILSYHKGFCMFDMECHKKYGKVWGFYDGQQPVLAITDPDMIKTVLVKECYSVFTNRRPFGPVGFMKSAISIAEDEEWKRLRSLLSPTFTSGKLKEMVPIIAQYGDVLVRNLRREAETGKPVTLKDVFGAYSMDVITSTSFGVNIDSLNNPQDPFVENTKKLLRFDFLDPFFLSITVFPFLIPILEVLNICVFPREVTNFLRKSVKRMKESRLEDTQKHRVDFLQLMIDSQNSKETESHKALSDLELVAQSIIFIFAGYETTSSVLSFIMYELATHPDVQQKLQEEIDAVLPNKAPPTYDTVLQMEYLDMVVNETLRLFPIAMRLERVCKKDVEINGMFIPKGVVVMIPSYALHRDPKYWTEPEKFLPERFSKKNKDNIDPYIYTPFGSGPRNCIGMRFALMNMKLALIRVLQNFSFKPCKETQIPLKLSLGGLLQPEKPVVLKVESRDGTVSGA

Drug metabolism [1]: metabolite_detected
Drug metabolism [2]: metabolite_detected
Drug metabolism [3]: metabolite_detected
remaining at 0.5 h, 10 µM [4]: 70%
Drug metabolism [5]: metabolite_detected
Drug metabolism [6]: metabolite_detected
Drug metabolism [7]: metabolite_detected
Drug metabolism [8]: metabolite_detected
Drug metabolism [9]: metabolite_detected
Drug metabolism [10]: metabolite_not_detected
Drug metabolism [11]: metabolite_not_detected
Drug metabolism [12]: metabolite_detected
Drug metabolism [13]: metabolite_detected
Drug metabolism [14]: metabolite_detected
Drug metabolism [15]: metabolite_detected
Drug metabolism [16]: metabolite_not_detected
Drug metabolism [17]: metabolite_detected
Drug metabolism [18]: metabolite_detected
SMILES: COc1c(C)cnc(Cn2[14cH]nc3c(Cl)nc(N)nc32)c1C

Drug metabolism [19]: metabolite_detected
Drug metabolism [20]: metabolite_detected
Drug metabolism [21]: metabolite_detected
Drug metabolism [22]: metabolite_detected
Drug metabolism [23]: metabolite_detected
SMILES: COc1c(CO)cnc(Cn2cnc3c(Cl)nc(N)nc32)c1C

Drug metabolism [24]: metabolite_detected
Drug metabolism [25]: metabolite_detected
SMILES: COc1c(C)cnc(Cn2c(O)nc3c(Cl)nc(N)nc32)c1C

Drug metabolism [26]: metabolite_detected
Drug metabolism [19]: metabolite_detected
Drug metabolism [27]: metabolite_detected
Drug metabolism [20]: metabolite_detected
Drug metabolism [21]: metabolite_detected
Drug metabolism [22]: metabolite_detected
Drug metabolism [23]: metabolite_detected
SMILES: Cc1cnc(Cn2cnc3c(Cl)nc(N)nc32)c(C)c1O
